pEC50, pKd: −log10 of the molar value. Calls of active or inactive are those of the source. The calls are words filed in the database; no cut-off is given here.
Key:
[1] = test system: HEK-293T; experiment: Cytotoxicity against human HEK293T cells co-transfected with Gal4-fused human Nurr1 LBD and pFR-Luc/pRL-SV40 assessed as decrease in renilla luciferase activity at 100 uM incubated for 16 hrs by Dual-Glo luciferase assay relative to control
[2] = molecular target: T1, Nuclear receptor subfamily 4 group A member 2 (Homo sapiens, UniProt P43354); experiment: Agonist activity at Gal4-fused human Nurr1 LBD transfected in human HEK293T cells co-transfected with pFR-Luc/pRL-SV40 assessed as activation of luciferase activity incubated for 16 hrs by Dual-Glo luciferase assay
[3] = molecular target: T1, Nuclear receptor subfamily 4 group A member 2; experiment: Binding affinity to Nurr1 LBD (unknown origin) assessed as dissociation constant by Isothermal titration calorimetry
[4] = test system: HEK-293T; experiment: Cytotoxicity against human HEK293T cells assessed as reduction in cell viability at 100 uM incubated for 24 hrs by WST-8 assay; type: toxicity, cell-based
Outline: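 HEK293T cells were seeded on collagen G-coated wells, 10,000 per well, and after 24 h exposed to compound in Opti-MEM with 0.1% DMSO for 24 h; 0.1% DMSO alone served as untreated control. Metabolic activity was read by WST-8 (10%, 4 h) absorbance at 450 nm. Four biologically independent repeats.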

[5] = Glutathione reactivity at pH 7.4 assessed as compound remaining at 125 uM incubated upto 24 hrs by LC-UV-ESI-MS analysis; type: physicochemical; details: pH 7.4, 24 h
Outline: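 Compound (125 μM final) was shaken at 37 °C with 2.5 mM glutathione in PBS pH 7.4 (1% DMSO final). Aliquots at 0, 6, 18 and 24 h were diluted in mobile phase containing an internal standard. They were analyzed by reversed-phase LC with UV at 254 nm and positive ESI-MS in SIM mode. AUC was corrected to the internal standard. Run three times.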

[6] = molecular target: T1, Nuclear receptor subfamily 4 group A member 2; experiment: Binding affinity to Nurr1 LBD (unknown origin) at 200 uM by Isothermal titration calorimetry
[7] = test system: HEK293T; experiment: Agonist activity at Nurr1 LBD (unknown origin) transfected in human HEK293T cells co-transfected with pFR-Luc/pRL-SV40 assessed as maximum activation of luciferase activity at 1 uM incubated for 16 hrs in presence of 5-Chloro-N-{5-chloro-2-[2-(dimethylamino)ethoxy]phenyl}-1H-indole-6-carboxamide by Gal4 hybrid reporter gene assay relative to control; type: cell-based; details: filed as agonist
Outline: (§1)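 Gal4–Nurr1 LBD hybrid reporter assay in HEK293T cells (DMEM high glucose, 10% FCS, 37 °C, 5% CO2), transiently transfected with pFA-CMV-hNurr1-LBD, pFR-Luc reporter and pRL-SV40 control. Treatment began 5 h after transfection, 16 h in Opti-MEM with 0.1% DMSO, read by dual luciferase. Firefly/Renilla ratio ×1000 gave RLU; fold activation taken vs untreated control. At least three independent experiments, each in duplicate.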

[8] = test system: HEK293T; experiment: Agonist activity at Nurr1 LBD (unknown origin) transfected in human HEK293T cells co-transfected with pFR-Luc/pRL-SV40 assessed as maximum activation of luciferase activity at 1 uM incubated for 16 hrs in presence of 7-Chloro-N-{5-chloro-2-[2-(dimethylamino)ethoxy]phenyl}quinolin-4-amine by Gal4 hybrid reporter gene assay relative to control; type: cell-based; details: filed as agonist
Outline: as §1

[9] = molecular target: Nuclear receptor subfamily 4 group A member 2 (Rattus norvegicus) (UniProt Q07917); experiment: Agonist activity at Nurr1 in rat N27 cells assessed as increase in TH mRNA expression level at 30 to 100 uM incubated for 16 hrs by qPCR analysis; type: cell-based; details: filed as agonist, dose 30-100 µM
Outline: (§2)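 Rat N27 dopaminergic cells in RPMI 1640 with 10% FCS, switched to 0.2% FCS 7 h after seeding and held 24 h more. Stimulated 16 h with compound in 0.1% DMSO, with 0.1% DMSO as vehicle control. Total RNA was heat-linearized at 65 °C before reverse transcription. SYBR green qPCR ran 40 cycles with a melt curve. Target mRNA normalized to GAPDH by ΔCt, expressed relative to vehicle.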

[10] = molecular target: Nuclear receptor subfamily 4 group A member 2 (Rattus norvegicus) (UniProt Q07917); experiment: Agonist activity at Nurr1 in rat N27 cells assessed as increase in VMAT mRNA expression level at 30 to 100 uM incubated for 16 hrs by qPCR analysis; type: cell-based; details: filed as agonist, dose 30-100 µM
Outline: as §2

[11] = molecular target: Nuclear receptor subfamily 4 group A member 2 (Rattus norvegicus) (UniProt Q07917); experiment: Agonist activity at Nurr1 in rat N27 cells assessed as increase in SOD1 mRNA expression level at 30 to 100 uM incubated for 16 hrs by qPCR analysis; type: cell-based; details: filed as agonist, dose 30-100 µM
Outline: as §2

[12] = molecular target: Nuclear receptor subfamily 4 group A member 2 (Rattus norvegicus) (UniProt Q07917); experiment: Agonist activity at Nurr1 in rat N27 cells assessed as increase in SOD2 mRNA expression level at 30 to 100 uM incubated for 16 hrs by qPCR analysis; type: cell-based; details: filed as agonist, dose 30-100 µM
Outline: as §2

T1 sequence (P43354 whole entry, the tested form may be a part): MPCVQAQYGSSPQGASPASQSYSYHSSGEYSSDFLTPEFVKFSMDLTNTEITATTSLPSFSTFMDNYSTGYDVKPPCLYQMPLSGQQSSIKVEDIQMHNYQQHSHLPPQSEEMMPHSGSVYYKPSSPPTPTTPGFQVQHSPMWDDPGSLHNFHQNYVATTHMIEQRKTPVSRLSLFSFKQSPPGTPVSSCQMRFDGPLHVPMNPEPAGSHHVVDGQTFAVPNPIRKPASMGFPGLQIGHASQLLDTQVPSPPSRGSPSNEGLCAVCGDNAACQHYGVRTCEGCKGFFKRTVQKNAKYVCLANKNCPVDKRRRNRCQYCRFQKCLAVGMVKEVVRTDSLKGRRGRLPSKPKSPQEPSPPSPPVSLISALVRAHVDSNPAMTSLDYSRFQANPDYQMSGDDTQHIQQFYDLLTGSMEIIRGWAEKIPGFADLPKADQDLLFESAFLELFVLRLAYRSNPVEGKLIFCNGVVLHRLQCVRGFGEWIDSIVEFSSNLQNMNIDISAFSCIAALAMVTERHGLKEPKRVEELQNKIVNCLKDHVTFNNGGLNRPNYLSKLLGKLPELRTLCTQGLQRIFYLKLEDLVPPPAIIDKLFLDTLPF
Chain of Nuclear receptor subfamily 4 group A member 2 (Rattus norvegicus) (Q07917 whole entry): as the sequence (P43354 whole entry, the tested form may be a part) above, with T131S, P182R, E354D counted along it

Structure (SMILES) | Activity [1] | also measured
O=C(NCCNC1CCCCC1)c1cc2[nH]ccc2cc1Cl | Non-Toxic | –
O=C(NCC1CCN(Cc2ccccc2)CC1)c1cc2[nH]ccc2cc1Cl | Non-Toxic | –
NC1CCC(CC2CCC(N)CC2)CC1 (stereo not given) | Non-Toxic | –
NCCc1c[nH]c2ccc(F)cc12 | Non-Toxic | –
CC(C)CN1CCC(N)CC1 | Non-Toxic | –
NCCN1CCC2CCCCC2C1 (stereo not given) | Non-Toxic | –
O=C(NCCC12CCCN1CCC2)c1cc2[nH]ccc2cc1Cl | Non-Toxic | –
NCCNC1CCCCC1 | Non-Toxic | –
CN(C)Cc1ccccc1CN | Non-Toxic | –
CN1CCC(CN)(c2ccccc2)CC1 | Non-Toxic | –
CN(C)CCc1ccc(CNC(=O)c2cc3[nH]ccc3cc2Cl)cc1 | Non-Toxic | –
CN(C)CCc1ccc(CN)cc1 | Non-Toxic | –
CN(C)CCOc1ccc(Cl)cc1N | Non-Toxic | –
O=C(NCCN1CCC2CCCCC2C1)c1cc2[nH]ccc2cc1Cl (stereo not given) | Non-Toxic | pEC50 [2]: 4.92; pKd [3]: 5.49; Activity [4]: Non-Toxic
CN(C)Cc1ccccc1CNC(=O)c1cc2[nH]ccc2cc1Cl | Non-Toxic | –
O=C(NCc1ccc2cc[nH]c2c1)c1cc2[nH]ccc2cc1Cl | Non-Toxic | –
CCCCN1CCC(CNC(=O)c2cc3[nH]ccc3cc2Cl)C1 (stereo not given) | Non-Toxic | pEC50 [2]: 4.55; pKd [3]: 4.80
CN1CCC(Nc2ccccc2NC(=O)c2cc3[nH]ccc3cc2Cl)CC1 | Non-Toxic | –
O=C(Nc1ccccc1NCCCn1ccnc1)c1cc2[nH]ccc2cc1Cl | Non-Toxic | –
CCN(CC)C1CCC(N)CC1 (stereo not given) | Non-Toxic | –
NCc1ccc2[nH]ncc2c1 | Non-Toxic | –
CN(C)C(CN)c1ccc(F)cc1 (stereo not given) | Non-Toxic | –
CN(C)C(CNC(=O)c1cc2[nH]ccc2cc1Cl)c1ccc(F)cc1 (stereo not given) | Non-Toxic | –
CC(C)N1CCC(N)CC1 | Non-Toxic | –
NC(=O)CC1(N)CCCCC1 | Non-Toxic | –
CCN(CC)CC1CCCCC1N (stereo not given) | Toxic | –

Structure (SMILES) | Activity [1] | also measured
CCN1CCN(c2ccc(Cl)cc2N)CC1 | Non-Toxic | –
NC(=O)CC1(NC(=O)c2cc3[nH]ccc3cc2Cl)CCCCC1 | Non-Toxic | –
CN(C)CCOc1ccc(Cl)cc1NC(=O)c1cc2[nH]ccc2cc1Cl | Non-Toxic | Stability [5]: Stable; Activity [4]: Non-Toxic
CCN1CCN(c2ccc(Cl)cc2NC(=O)c2cc3[nH]ccc3cc2Cl)CC1 | Non-Toxic | –
O=C(NCCc1c[nH]c2ccc(F)cc12)c1cc2[nH]ccc2cc1Cl | Toxic | –
CCN(CC)C1CCC(NC(=O)c2cc3[nH]ccc3cc2Cl)CC1 (stereo not given) | Non-Toxic | Activity [4]: Non-Toxic; Activity [6]: inactive
Nc1ccccc1NCCCn1ccnc1 | Non-Toxic | –
CC(C)N1CCC(NC(=O)c2cc3[nH]ccc3cc2Cl)CC1 | Non-Toxic | Activity [4]: Non-Toxic; Activity [6]: inactive
C#CCOc1cccc(-c2ccc(NC(=O)C3=C(C(=O)O)CCC3)c(F)c2)c1 | – | Emax [7]: 134%; Emax [8]: 177%
Nc1cc(CNC(=O)c2cc3[nH]ccc3cc2Cl)cc(C(F)(F)F)c1 | Toxic | –
CC(C)CN1CCC(NC(=O)c2cc3[nH]ccc3cc2Cl)CC1 | Non-Toxic | –
CC1CCN(CCCN)CC1 | Non-Toxic | –
O=C(NCc1ccc2[nH]ncc2c1)c1cc2[nH]ccc2cc1Cl | Toxic | –
CN(C)CCOc1ccc(Cl)cc1NC(=O)c1cc2c(ccn2C)cc1Cl | – | pEC50 [2]: 4.80; pKd [3]: 6.00
NCc1cc(N)cc(C(F)(F)F)c1 | Non-Toxic | –
NCc1ccc2cc[nH]c2c1 | Non-Toxic | –
CC1CCN(CCCNC(=O)c2cc3[nH]ccc3cc2Cl)CC1 | Non-Toxic | Activity [4]: Non-Toxic; Activity [6]: inactive
Clc1ccc2[nH]ccc2c1 | – | pEC50 [2]: 4.40; Activity [9]: Dose-Dependent Effect; Activity [10]: Dose-Dependent Effect; Activity [11]: Dose-Dependent Effect; Activity [12]: Dose-Dependent Effect
CCCCN1CCC(CN)C1 (stereo not given) | Non-Toxic | –
NCCC12CCCN1CCC2 | Non-Toxic | –
CN1CCC(Nc2ccccc2N)CC1 | Toxic | –
CN1CCC(CNC(=O)c2cc3[nH]ccc3cc2Cl)(c2ccccc2)CC1 | Non-Toxic | –
CCN(CC)CC1CCCCC1NC(=O)c1cc2[nH]ccc2cc1Cl (stereo not given) | Non-Toxic | –
NC1CCC(CC2CCC(NC(=O)c3cc4[nH]ccc4cc3Cl)CC2)CC1 (stereo not given) | Toxic | –
NCC1CCN(Cc2ccccc2)CC1 | Non-Toxic | –

Reference: ChEMBL document CHEMBL5365527, “Structure-Guided Design of Nurr1 Agonists Derived from the Natural Ligand Dihydroxyindole” (J Med Chem, 2023)
